ChEMBL document CHEMBL3232904, “Discovery of novel quinoline carboxylic acid series as DGAT1 inhibitors” (Bioorg Med Chem Lett, 2014)
In brackets after ≈: the same amount, converted by molar mass.

What was measured:
[1] = molecular target: T1, Diacylglycerol O-acyltransferase 2 (Homo sapiens, UniProt Q96PD7); experiment: Inhibition of human DGAT2
T1 sequence (Q96PD7 whole entry): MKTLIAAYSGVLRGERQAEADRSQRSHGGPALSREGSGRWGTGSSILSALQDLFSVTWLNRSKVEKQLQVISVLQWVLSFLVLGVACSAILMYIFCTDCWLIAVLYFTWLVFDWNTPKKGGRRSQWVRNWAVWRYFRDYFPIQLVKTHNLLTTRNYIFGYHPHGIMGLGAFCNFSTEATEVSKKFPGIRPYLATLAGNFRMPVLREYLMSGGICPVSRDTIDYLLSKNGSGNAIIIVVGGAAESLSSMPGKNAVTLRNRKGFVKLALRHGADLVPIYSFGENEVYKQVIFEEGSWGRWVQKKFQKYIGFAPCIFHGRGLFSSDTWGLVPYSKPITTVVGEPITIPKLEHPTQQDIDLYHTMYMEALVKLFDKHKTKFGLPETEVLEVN

[2] = Drug degradation in human plasma at 25 degC after 12 hrs; type: ADME, cell-free; conditions: read-out: Drug degradation
[3] = molecular target: T2, Diacylglycerol O-acyltransferase 1 (Homo sapiens, UniProt O75907); experiment: Inhibition of human DGAT1
T2 sequence (O75907 whole entry): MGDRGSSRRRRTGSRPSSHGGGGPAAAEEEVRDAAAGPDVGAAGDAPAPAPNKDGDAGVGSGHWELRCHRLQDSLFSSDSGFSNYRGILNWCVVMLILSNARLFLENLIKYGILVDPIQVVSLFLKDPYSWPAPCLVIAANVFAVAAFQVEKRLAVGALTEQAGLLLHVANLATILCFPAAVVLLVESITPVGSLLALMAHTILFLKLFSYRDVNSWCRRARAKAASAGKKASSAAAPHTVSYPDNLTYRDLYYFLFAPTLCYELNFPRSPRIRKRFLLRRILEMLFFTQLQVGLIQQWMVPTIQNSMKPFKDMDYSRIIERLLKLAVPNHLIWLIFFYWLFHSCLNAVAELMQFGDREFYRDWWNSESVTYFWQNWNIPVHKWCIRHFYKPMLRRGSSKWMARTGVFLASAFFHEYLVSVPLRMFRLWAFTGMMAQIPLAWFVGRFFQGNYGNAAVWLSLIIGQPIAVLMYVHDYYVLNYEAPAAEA

Mus musculus [4] = experiment: Reduction of postprandial plasma triglyceride level in C57BL/6J mouse at 10 mg/kg, po administered 15 mins prior to corn oil bolus challenge measured after 2 hrs relative to vehicle-treated control; type: functional; set-up: scale not given: the % may be the effect or the level left
Summary of the method: (§1)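 Vehicle is 20% hydroxypropyl-β-cyclodextrin; compound or vehicle is given 15 min before time 0. Mice receive a 0.25 mL corn oil bolus at time 0. Terminal blood is taken by heart puncture at 120 min. Plasma TG is measured by an enzymatic colorimetric kit with absorbance read at 600 nm. Values are the mean ± SEM from eight studies, as % reduction versus vehicle.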

[5] = molecular target: T3, Sterol O-acyltransferase 2 (Homo sapiens, UniProt O75908); experiment: Inhibition of human ACAT2
T3 sequence (O75908 whole entry): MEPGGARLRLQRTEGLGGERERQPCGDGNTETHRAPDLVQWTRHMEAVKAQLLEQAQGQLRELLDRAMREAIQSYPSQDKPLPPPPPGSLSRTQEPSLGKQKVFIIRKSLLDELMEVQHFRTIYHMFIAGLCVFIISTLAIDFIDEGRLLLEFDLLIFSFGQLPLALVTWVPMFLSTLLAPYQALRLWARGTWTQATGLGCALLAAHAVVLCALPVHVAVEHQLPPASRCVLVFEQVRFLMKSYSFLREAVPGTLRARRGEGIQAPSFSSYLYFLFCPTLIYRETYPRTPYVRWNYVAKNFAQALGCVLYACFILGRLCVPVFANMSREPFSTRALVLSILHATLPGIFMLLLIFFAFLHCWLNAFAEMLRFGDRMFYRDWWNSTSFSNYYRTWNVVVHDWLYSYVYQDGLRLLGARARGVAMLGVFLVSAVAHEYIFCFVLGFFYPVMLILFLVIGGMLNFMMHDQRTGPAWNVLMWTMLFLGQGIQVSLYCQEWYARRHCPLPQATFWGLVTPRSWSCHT
Summary of the method: (§2)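 IC50 values are the average of at least two independent determinations.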

[6] = molecular target: T4, Diacylglycerol O-acyltransferase 1 (Mus musculus, UniProt Q9Z2A7); experiment: Inhibition of mouse DGAT1; summary of the method: as §2
T4 sequence (Q9Z2A7 whole entry): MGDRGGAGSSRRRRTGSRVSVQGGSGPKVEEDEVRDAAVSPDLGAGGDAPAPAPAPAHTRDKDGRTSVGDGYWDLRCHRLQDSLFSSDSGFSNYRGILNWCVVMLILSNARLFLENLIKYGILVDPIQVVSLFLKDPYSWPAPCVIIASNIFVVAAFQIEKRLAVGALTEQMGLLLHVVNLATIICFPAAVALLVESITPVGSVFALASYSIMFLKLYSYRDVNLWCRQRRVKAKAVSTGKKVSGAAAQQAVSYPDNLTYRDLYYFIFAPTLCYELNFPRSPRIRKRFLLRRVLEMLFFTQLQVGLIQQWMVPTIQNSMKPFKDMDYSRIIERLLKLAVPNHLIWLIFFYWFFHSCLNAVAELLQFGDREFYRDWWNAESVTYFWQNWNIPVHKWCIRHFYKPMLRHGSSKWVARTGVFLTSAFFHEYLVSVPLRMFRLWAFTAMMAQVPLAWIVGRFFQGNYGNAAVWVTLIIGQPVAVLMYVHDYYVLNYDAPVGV

[7] = AUC in rat at 10 mg/kg, po; type: ADME, organism-based; set-up: dose 10 mg/kg, route oral; conditions: plasma
[8] = Clearance in human hepatocytes assessed per million cells; type: ADME, cell-based, Hepatocyte; conditions: read-out: CLH
[9] = Solubility of the compound; type: physicochemical
[10] = Clearance in rat hepatocytes assessed per million cells; type: ADME, cell-based, Hepatocyte; conditions: read-out: CLH
[11] = Plasma protein binding in rat; type: ADME, cell-free; conditions: read-out: PPB (converted)
[12] = Oral bioavailability in rat at 10 mg/kg; type: ADME, organism-based; conditions: in vivo
[13] = Permeability across human Caco2 cells; type: ADME, cell-based; conditions: Caco-2, read-out: permeability
[14] = Half life in rat at 10 mg/kg, po; type: ADME, organism-based; set-up: dose 10 mg/kg, route oral; conditions: in vivo
[15] = Metabolic stability in human plasma assessed as compound recovery at 25 degC after 6 days; type: ADME, cell-free; conditions: read-out: Drug recovery
CYP1A1 = molecular target: T5, CYP1A1 (Homo sapiens, UniProt P04798); experiment: Induction of CYP1A1 (unknown origin) at 30 uM; type: ADME; conditions: read-out: FC
T5 sequence (P04798 whole entry): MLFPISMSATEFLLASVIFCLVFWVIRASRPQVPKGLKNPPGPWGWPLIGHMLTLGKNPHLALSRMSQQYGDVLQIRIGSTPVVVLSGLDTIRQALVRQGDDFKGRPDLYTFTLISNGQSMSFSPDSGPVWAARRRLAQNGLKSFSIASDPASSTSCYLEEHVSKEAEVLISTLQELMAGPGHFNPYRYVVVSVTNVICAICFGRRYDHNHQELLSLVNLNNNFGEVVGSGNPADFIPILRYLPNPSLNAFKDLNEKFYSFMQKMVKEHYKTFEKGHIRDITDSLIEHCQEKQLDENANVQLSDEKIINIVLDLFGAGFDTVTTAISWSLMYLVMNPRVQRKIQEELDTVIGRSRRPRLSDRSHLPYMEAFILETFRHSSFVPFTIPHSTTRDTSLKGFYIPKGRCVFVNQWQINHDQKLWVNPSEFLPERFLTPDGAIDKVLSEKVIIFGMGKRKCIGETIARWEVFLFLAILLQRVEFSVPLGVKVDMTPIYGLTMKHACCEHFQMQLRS

[16] = Solubility of the compound at pH 7; type: physicochemical; conditions: buffer
[17] = molecular target: T6, Sterol O-acyltransferase 1 (Homo sapiens, UniProt P35610); experiment: Inhibition of human ACAT1; summary of the method: as §2
T6 sequence (P35610 whole entry): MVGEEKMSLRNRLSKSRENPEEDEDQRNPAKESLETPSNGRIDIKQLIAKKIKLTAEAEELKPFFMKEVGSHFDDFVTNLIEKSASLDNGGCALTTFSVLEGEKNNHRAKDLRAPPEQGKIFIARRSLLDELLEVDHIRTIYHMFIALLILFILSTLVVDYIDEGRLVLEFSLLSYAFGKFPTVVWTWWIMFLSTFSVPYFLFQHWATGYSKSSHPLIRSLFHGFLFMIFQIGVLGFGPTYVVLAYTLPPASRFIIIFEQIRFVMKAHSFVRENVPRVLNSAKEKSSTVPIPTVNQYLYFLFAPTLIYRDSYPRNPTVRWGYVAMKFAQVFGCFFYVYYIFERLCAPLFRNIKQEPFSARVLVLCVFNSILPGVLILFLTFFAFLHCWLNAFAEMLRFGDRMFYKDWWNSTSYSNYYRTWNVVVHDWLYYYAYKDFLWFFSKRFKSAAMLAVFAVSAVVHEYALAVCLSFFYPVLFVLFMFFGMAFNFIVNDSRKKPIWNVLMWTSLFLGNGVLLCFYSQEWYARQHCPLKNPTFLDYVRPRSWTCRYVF

Mus musculus [18] = experiment: Reduction of postprandial plasma triglyceride level in C57BL/6J mouse at 3 mg/kg, po administered 15 mins prior to corn oil bolus challenge measured after 2 hrs relative to vehicle-treated control; type: functional; set-up: scale not given: the % may be the effect or the level left; summary of the method: as §1

Compound | IC50 [3] [nM] | Activity (Mus musculus [4]) [%] | IC50 [6] [nM] | AUC [7] [µM·h] | also measured
O=C(O)C[C@H]1CC[C@H](c2ccc(-c3ccc4c(ccn4C(=O)Nc4ccccc4)c3)cc2)CC1 | 37 | -45 |  |  | IC50 [1]: > 50000 nM; metabolised at 12 h [2]: 40%; IC50 [5]: 3000 nM
O=C(O)C[C@H]1CC[C@H](c2ccc(-c3ccc4oc(Nc5ccccc5)nc4c3)cc2)CC1 |  |  | 3840 |  | 
O=C(O)C[C@H]1CC[C@H](c2ccc(-c3ccc4nc(Nc5ccccc5)ncc4c3)cc2)CC1 |  |  | > 10000 |  | 
O=C(O)C[C@H]1CC[C@H](c2ccc(-c3ccc4nc(C(=O)Nc5ccccc5)[nH]c4c3)cc2)CC1 |  |  | > 5000 |  | 
O=C(O)C[C@H]1CC[C@H](c2ccc(-c3ccc4cc(C(=O)Nc5ccccc5)[nH]c4c3)cc2)CC1 |  |  | 1090 |  | 
O=C(O)C[C@H]1CC[C@H](c2ccc(-c3ccc4c(C(=O)Nc5ccccc5)c[nH]c4c3)cc2)CC1 |  | 23 | 284 | 1.3 | 
O=C(O)C[C@H]1CC[C@H](c2ccc(-c3ccc4c(c3)CCCN4C(=O)Nc3ccccc3)cc2)CC1 |  | -15 | 84 | 79 | 
O=C(O)C[C@H]1CC[C@H](c2ccc(-c3ccc4c(c3)C(=O)CCN4C(=O)Nc3ccccc3)cc2)CC1 | > 10000 |  | 1670 |  | 
O=C(O)C[C@H]1CC[C@H](c2ccc(-c3ccc4c(c3)NCCN4C(=O)Nc3ccccc3)cc2)CC1 |  |  | 4820 |  | 
CN1CCN(C(=O)Nc2ccccc2)c2ccc(-c3ccc([C@H]4CC[C@H](CC(=O)O)CC4)cc3)cc2C1 | > 10000 |  | > 10000 |  | 
O=C(O)C[C@H]1CC[C@H](c2ccc(-c3ccc4c(c3)CCN4C(=O)Nc3ccccc3)cc2)CC1 |  | -13 | 69 | 17 | hepatocyte CLint [8]: 3 µL/min/1e6 cells; metabolised at 12 h [2]: 20%; solubility [9]: 50 µM (≈ 22.7 µg/mL); hepatocyte CLint [10]: 13 µL/min/1e6 cells; fraction unbound [11]: 0.002; bioavailability [12]: > 90%; Papp [13]: 17 ×10⁻⁶ cm/s; half-life [14]: 3 h
O=C(O)C[C@H]1CC[C@H](c2ccc(-c3ccc4c(c3)OCCN4C(=O)Nc3ccccc3)cc2)CC1 | 65 | -52 | 40 | 58 | hepatocyte CLint [8]: 11 µL/min/1e6 cells; IC50 [1]: > 10000 nM; remaining at 144 h [15]: 80%; fold induction at 30 µM (CYP1A1): 10; solubility [9]: 100 µM (≈ 47.1 µg/mL); hepatocyte CLint [10]: 9 µL/min/1e6 cells; fraction unbound [11]: 0.002; Papp [13]: 44.8 ×10⁻⁶ cm/s; half-life [14]: 4 h; IC50 [5]: 9700 nM
O=C(O)C[C@H]1CC[C@H](c2ccc(-c3ccc4c(C(=O)Nc5ccccc5)cccc4c3)cc2)CC1 |  | 0 | 8 |  | solubility [16]: 10 µM (≈ 4.64 µg/mL)
O=C(O)C[C@H]1CC[C@H](c2ccc(-c3ccc4c(C(=O)Nc5ccccc5)ccnc4c3)cc2)CC1 | 41 | -85 | 23 | 5 | solubility [9]: 50 µM (≈ 23.2 µg/mL); IC50 [17]: 4170 nM; Papp [13]: 54.2 ×10⁻⁶ cm/s
Cc1cc(C(=O)NCCCCCc2ccccc2)c2ccc(-c3ccc([C@H]4CC[C@H](CC(=O)O)CC4)cc3)cc2n1 |  |  | 1.4 | 10 | Activity (Mus musculus [18]): -58%
Cc1cc(C(=O)Nc2ccccc2)c2ccc(-c3ccc(OCC(C)(C)C(=O)O)nc3)cc2n1 |  |  | 69 | 34 | Activity (Mus musculus [18]): -91%; IC50 [5]: 1550 nM
Cc1cc(C(=O)Nc2ccccc2)c2ccc(-c3ccc(OCC(C)(C)C(=O)O)[n+]([O-])c3)cc2n1 | 122 |  | 23 |  | Activity (Mus musculus [18]): -40%; IC50 [5]: 13300 nM
